In ChEMBL document CHEMBL3232816, “Substituted E-3-(3-indolylmethylene)1,3-dihydroindol-2-ones with antiproliferative activity. Study of the effects on HL-60 leukemia cells” (2014):
Structures can show the parent of a compound that is named as a salt.

Tests used:
Type in all cases: functional
[1] = Cytotoxicity against human ovarian cancer cells after 48 hrs; conditions: Cancer cell lines
In short: (§1)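 NCI 60-line panel. Compounds were dissolved in DMSO and tested at five 10-fold dilutions, the highest 10^-4 M (10^-3 M where footnoted), over 48 h of incubation. The readouts were GI50, TGI and LC50 in μM, with the panel mean also given. Only compounds passing a 10^-5 M single-dose prescreen were tested; some were repeated and averaged over two experiments.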

[2] = Cytotoxicity against human prostate cancer cells after 48 hrs; conditions: Cancer cell lines; for CC50: read-out: LC50 (the source's name); in short: as §1
[3] = Cytotoxicity against human renal cancer cells after 48 hrs; conditions: Cancer cell lines; in short: as §1
[4] = Cytotoxicity against human leukemia cells after 48 hrs; conditions: for GI50 / TGI: Leukemia cell; in short: as §1
[5] = Cytotoxicity against human NSCLC cells after 48 hrs; in short: as §1
[6] = Cytotoxicity against human breast cancer cells after 48 hrs; conditions: Cancer cell lines; for CC50: read-out: LC50 (the source's name); in short: as §1
[7] = Cytotoxicity against human CNS cancer cells after 48 hrs; conditions: Cancer cell lines; for CC50: read-out: LC50 (the source's name); in short: as §1
[8] = Cytotoxicity against human melanoma cells after 48 hrs; conditions: Melanoma cell; in short: as §1
[9] = Cytotoxicity against human colon cancer cells after 48 hrs; conditions: Cancer cell lines; for CC50: read-out: LC50 (the source's name); in short: as §1

## O=C1/C(=C/c2c(Cl)[nH]c3ccccc23)c2ccccc2N1Cc1ccccc1
[1]
  GI50: 9.12 µM
  TGI: 79.4 µM
[2]
  GI50: 6.17 µM
[3]
  GI50: 5.25 µM
  TGI: 77.6 µM
[4]
  GI50: 2.95 µM
  TGI: 21.4 µM
[5]
  GI50: 6.61 µM
  TGI: 85.1 µM
[6]
  GI50: 4.17 µM
  TGI: 56.2 µM
[7]
  GI50: 4.9 µM
  TGI: 69.2 µM
[8]
  GI50: 5.13 µM
  TGI: 61.7 µM
[9]
  GI50: 4.17 µM
  TGI: 79.4 µM

## O=C1Nc2ccc(Cl)cc2/C1=C\c1c(Cl)n(CCCc2ccccc2)c2ccccc12
[1]
  GI50: 2.45 µM
  LC50: 60.3 µM
  TGI: 23.4 µM
[2]
  GI50: 2 µM
  TGI: 6.46 µM
  CC50: 34.7 µM
[3]
  GI50: 1.86 µM
  LC50: 17.8 µM
  TGI: 9.77 µM
[4]
  GI50: 2.88 µM
  TGI: 81.3 µM
[5]
  GI50: 2.24 µM
  LC50: 28.8 µM
  TGI: 8.91 µM
[6]
  GI50: 2.19 µM
  TGI: 9.12 µM
  CC50: 42.7 µM
[7]
  GI50: 2.82 µM
  TGI: 10.2 µM
  CC50: 50.1 µM
[8]
  GI50: 2.04 µM
  LC50: 35.5 µM
  TGI: 5.75 µM
[9]
  GI50: 1.95 µM
  TGI: 5.62 µM
  CC50: 19.1 µM

## O=C1Nc2ccccc2/C1=C\c1c(Cl)n(Cc2ccccc2)c2ccccc12
[1]
  GI50: 20.9 µM
  LC50: 95.5 µM
  TGI: 66.1 µM
[2]
  GI50: 20.4 µM
  TGI: 55 µM
[3]
  GI50: 20.4 µM
  TGI: 70.8 µM
[4]
  LC50 (concentration giving 50% net cell kill): 75.9 µM
  GI50: 3.63 µM
  TGI: 21.4 µM
[5]
  GI50: 14.8 µM
  TGI: 57.5 µM
[6]
  GI50: 12.9 µM
  TGI: 64.6 µM
[7]
  GI50: 16.6 µM
  TGI: 47.9 µM
  CC50: 93.3 µM
[8]
  GI50: 8.91 µM
  LC50: 87.1 µM
  TGI: 32.4 µM
[9]
  GI50: 19.9 µM
  TGI: 60.3 µM
  CC50: 95.5 µM

## O=C1Nc2ccc(O)cc2/C1=C\c1c(Cl)n(CCc2ccccc2)c2ccccc12
[1]
  GI50: 9.12 µM
  LC50: 95.5 µM
  TGI: 64.6 µM
[2]
  GI50: 6.76 µM
  TGI: 47.9 µM
[3]
  GI50: 9.33 µM
  LC50: 95.5 µM
  TGI: 55 µM
[4]
  GI50: 3.39 µM
  TGI: 77.6 µM
[5]
  GI50: 7.08 µM
  TGI: 50.1 µM
[6]
  GI50: 3.98 µM
  TGI: 25.1 µM
[7]
  GI50: 10.5 µM
  TGI: 52.5 µM
  CC50: 95.5 µM
[8]
  GI50: 7.08 µM
  LC50: 74.1 µM
  TGI: 28.2 µM
[9]
  GI50: 9.77 µM
  TGI: 33.9 µM
  CC50: 72.4 µM

## CC[C@]1(O)C[C@H]2CN(CCc3c([nH]c4ccccc34)[C@@](C(=O)OC)(c3cc4c(cc3OC)N(C=O)[C@H]3[C@@](O)(C(=O)OC)[C@H](OC(C)=O)[C@]5(CC)C=CCN6CC[C@]43[C@@H]65)C2)C1 [VINCRISTINE SULFATE]
[1]
  GI50: 0.32 µM
[2]
  GI50: 0.13 µM
[3]
  GI50: 0.32 µM
[4]
  GI50: 0.1 µM
[5]
  GI50: 0.25 µM
[6]
  GI50: 0.32 µM
[7]
  GI50: 0.13 µM
[8]
  GI50: 0.16 µM
[9]
  GI50: 0.1 µM

## O=C1Nc2ccccc2/C1=C\c1c(Cl)n(CCCc2ccccc2)c2ccccc12
[1]
  GI50: 12 µM
  TGI: 72.4 µM
[2]
  GI50: 19.1 µM
[3]
  GI50: 13.8 µM
  TGI: 67.6 µM
[4]
  GI50: 8.91 µM
  TGI: 50.1 µM
[5]
  GI50: 14.1 µM
  TGI: 72.4 µM
[6]
  GI50: 10 µM
  TGI: 72.4 µM
[7]
  GI50: 16.6 µM
  TGI: 75.9 µM
[8]
  GI50: 13.8 µM
  TGI: 67.6 µM
[9]
  GI50: 12 µM
  TGI: 60.3 µM

## COc1c(/C=C2/C(=O)Nc3ccc(Cl)cc32)c2ccccc2n1-c1ccccc1
[1]
  GI50: 8.51 µM
  LC50: 66.1 µM
  TGI: 24 µM
[2]
  GI50: 9.33 µM
  TGI: 24 µM
  CC50: 60.3 µM
[3]
  GI50: 8.51 µM
  LC50: 51.3 µM
  TGI: 21.9 µM
[4]
  LC50 (concentration giving 50% net cell kill): 58.9 µM
  GI50: 2.34 µM
  TGI: 8.91 µM
[5]
  GI50: 9.55 µM
  LC50: 57.5 µM
  TGI: 24.6 µM
[6]
  GI50: 4.27 µM
  TGI: 13.8 µM
  CC50: 52.5 µM
[7]
  GI50: 5.25 µM
  TGI: 19.1 µM
  CC50: 52.5 µM
[8]
  GI50: 5.62 µM
  LC50: 51.3 µM
  TGI: 18.2 µM
[9]
  GI50: 6.31 µM
  TGI: 25.7 µM
  CC50: 60.3 µM

## COc1c(/C=C2/C(=O)Nc3ccccc32)c2ccccc2n1-c1ccccc1
[1]
  GI50: 1.38 µM
  LC50: 15.8 µM
  TGI: 4.07 µM
[2]
  GI50: 1.12 µM
  TGI: 3.47 µM
  CC50: 19.1 µM
[3]
  GI50: 1.12 µM
  LC50: 13.2 µM
  TGI: 4.07 µM
[4]
  LC50 (concentration giving 50% net cell kill): 50.1 µM
  GI50: 0.52 µM
  TGI: 2.63 µM
[5]
  GI50: 2.14 µM
  LC50: 27.5 µM
  TGI: 8.32 µM
[6]
  GI50: 1.23 µM
  TGI: 4.47 µM
  CC50: 27.5 µM
[7]
  GI50: 2.19 µM
  TGI: 8.51 µM
  CC50: 30.9 µM
[8]
  GI50: 1.48 µM
  LC50: 10.5 µM
  TGI: 3.98 µM
[9]
  GI50: 1.05 µM
  TGI: 3.24 µM
  CC50: 7.94 µM
